According to ChEMBL document CHEMBL4725393, “Prodrug Strategies to Improve the Solubility of the HCV NS5A Inhibitor Pibrentasvir (ABT-530)” (J Med Chem, 2020):
Converted amounts (≈) assume the structure as drawn.

How the values were obtained:
[1] = Stability of compound at pH 7.4 assessed as prodrug remaining level at 125 ug/ml incubated for 24 hrs by HPLC analysis; assay type: physicochemical; details: buffer, pH 7.4, 24 h, at 125 µg/mL
Outline: (§1)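 A DMSO stock of about 1.25 mg/mL was diluted into 0.1 N HCl (pH 1) or 50 mM phosphate buffer (pH 7.4), giving final concentrations of ~125 µg/mL prodrug and 10% DMSO. The solution was filtered and held at 37 °C in the HPLC autosampler, with injections at several times over 24 h. Percent remaining was calculated from prodrug peak area relative to t0.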

[2] = Equilibrium solubility of compound at pH 1 incubated for 24 to 48 hrs by HPLC analysis; assay type: physicochemical; details: buffer, time 24-48 hrs
Outline: (§2)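 For equilibrium solubility, excess solid was added to 3–4 mL of medium, in triplicate. Suspension pH was read after equilibration. Solids were removed by centrifugation at 4000 rpm at 25 °C, and the supernatant was passed through a 0.45 µm filter, discarding the first 2 mL. The filtrate was quantified by HPLC against standard curves.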

[3] = Solubility in FeSSIF at pH 5; assay type: physicochemical; outline: as §2
[4] = Equilibrium solubility of compound at pH 7.4 incubated for 24 to 48 hrs by HPLC analysis; assay type: physicochemical; details: buffer, time 24-48 hrs; outline: as §2
[5] = Stability of compound at pH 1 assessed as prodrug remaining level at 125 ug/ml incubated for 24 hrs by HPLC analysis; assay type: physicochemical; details: buffer, pH 1, 24 h, at 125 µg/mL; outline: as §1
[6] = AUC in CD1 mouse assessed as pibrentasvir1 level at 6 mg/kg, po measured up to 24 hrs; assay type: ADME, organism-based; parameters: route oral, dose 6 mg/kg, time <=24; details: in vivo
Outline: (§3)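 CD-1 mice with free access to food and water received an oral gavage of prodrug or PIB at 10 mL/kg in 0.2% HPMC. The dose was adjusted for prodrug MW to equal 6 mg/kg PIB. K2EDTA blood was drawn at 0.25, 0.5, 1, 3, 6, 9, 12 and 24 h. Plasma was spun at 3200 x g for 5 min at ~4°C and stored below -15°C. PIB and prodrug were measured; AUC in ng·h/mL, Cmax in ng/mL.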

[7] = Cmax in CD1 mouse assessed as pibrentasvir1 level at 6 mg/kg, po measured up to 24 hrs; assay type: ADME, organism-based; parameters: route oral, dose 6 mg/kg, time <=24; details: in vivo; outline: as §3
[8] = Cmax in CD1 mouse assessed as pibrentasvir1 level at 3 mg/kg, po measured up to 24 hrs; assay type: ADME, organism-based; parameters: route oral, dose 3 mg/kg, time <=24; details: in vivo
Outline: (§4)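 CD-1 mice, fed ad libitum, were dosed orally at a prodrug-MW-adjusted dose equal to 3 mg/kg PIB, as a solution or suspension. Serial K2EDTA blood samples were taken from 0.25 to 24 h. Plasma was separated by centrifugation and kept frozen. PIB and prodrug levels were reported as Cmax (ng/mL) and AUC (ng·h/mL).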

[9] = AUC in beagle dog assessed as pibrentasvir1 level at 40 mg, po measured up to 24 hrs; assay type: ADME, organism-based, Canis lupus familiaris; parameters: route oral, dose 40 mg, time <=24; details: in vivo
Outline: (§5)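 The dose equalled 40 mg PIB after adjustment for prodrug MW. Food was returned at 12 h. K2EDTA plasma was sampled at 0.25–24 h. Cmax is in ng/mL and AUC in ng·h/mL.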

[10] = Cmax in beagle dog assessed as pibrentasvir1 level at 40 mg, po measured up to 24 hrs; assay type: ADME, organism-based, Canis lupus familiaris; parameters: route oral, dose 40 mg, time <=24; details: in vivo; outline: as §5
[11] = AUC in CD1 mouse assessed as pibrentasvir1 level at 3 mg/kg, po measured up to 24 hrs; assay type: ADME, organism-based; parameters: route oral, dose 3 mg/kg, time <=24; details: in vivo; outline: as §4
[12] = Half life of compound at pH 7.4 at 125 ug/ml at 37 degC by HPLC analysis; assay type: physicochemical; details: dose 125 µg/ml

Row | Stabilty [1] | solubility thermodynamic [2] | solubility [3] | solubility thermodynamic [4] | Stabilty [5] | AUC [6] | Cmax [7] | Cmax [8] | AUC [9] | Cmax [10] | AUC [11] | half-life at 125 ug/ml [12] | Structure (SMILES)
1 | 80% | 609 µg/mL (≈ 465 µM) | > 1000 µg/mL | 874 µg/mL (≈ 668 µM) | 76% | 12600 ng·h/mL | 784 ng/mL |  |  |  |  |  | COC(=O)N[C@H](C(=O)N1CCC[C@H]1c1nc2cc(F)c([C@H]3CC[C@H](c4cc5c(cc4F)nc([C@@H]4CCCN4C(=O)[C@@H](NC(=O)OC)[C@@H](C)OC)n5COC(=O)CCCOP(=O)(O)O)N3c3cc(F)c(N4CCC(c5ccc(F)cc5)CC4)c(F)c3)cc2[nH]1)[C@@H](C)OC
2 | 100% | > 1000 µg/mL |  | > 1000 µg/mL | 91% | 819 ng·h/mL | 46 ng/mL |  |  |  |  |  | COC(=O)N[C@H](C(=O)N1CCC[C@H]1c1nc2cc(F)c([C@H]3CC[C@H](c4cc5c(cc4F)nc([C@@H]4CCCN4C(=O)[C@@H](NC(=O)OC)[C@@H](C)OC)n5COC(=O)c4cccc(OP(=O)(O)O)c4)N3c3cc(F)c(N4CCC(c5ccc(F)cc5)CC4)c(F)c3)cc2[nH]1)[C@@H](C)OC
3 | 76% | 146 µg/mL (≈ 112 µM) | > 1000 µg/mL | 49 µg/mL (≈ 37.4 µM) | 82% | 5570 ng·h/mL | 336 ng/mL |  | 4510 ng·h/mL | 462 ng/mL |  |  | COC(=O)N[C@H](C(=O)N1CCC[C@H]1c1nc2cc(F)c([C@H]3CC[C@H](c4cc5nc([C@@H]6CCCN6C(=O)[C@@H](NC(=O)OC)[C@@H](C)OC)n(COC(=O)CCCOP(=O)(O)O)c5cc4F)N3c3cc(F)c(N4CCC(c5ccc(F)cc5)CC4)c(F)c3)cc2[nH]1)[C@@H](C)OC
4 | 28% | 271 µg/mL (≈ 194 µM) | > 1000 µg/mL | > 1000 µg/mL | 95% | 8930 ng·h/mL | 513 ng/mL |  |  |  |  | < 1440 min | COC(=O)N[C@H](C(=O)N1CCC[C@H]1c1nc2cc(F)c([C@H]3CC[C@H](c4cc5c(cc4F)nc([C@@H]4CCCN4C(=O)[C@@H](NC(=O)OC)[C@@H](C)OC)n5COC(=O)[C@@H](NC(=O)OCOP(=O)(O)O)C(C)C)N3c3cc(F)c(N4CCC(c5ccc(F)cc5)CC4)c(F)c3)cc2[nH]1)[C@@H](C)OC
5 | 84% | 543 µg/mL (≈ 400 µM) | > 1000 µg/mL | 92 µg/mL (≈ 67.8 µM) | 98% | 2420 ng·h/mL | 132 ng/mL |  |  |  |  |  | COC(=O)N[C@H](C(=O)N1CCC[C@H]1c1nc2cc(F)c([C@H]3CC[C@H](c4cc5c(cc4F)nc([C@@H]4CCCN4C(=O)[C@@H](NC(=O)OC)[C@@H](C)OC)n5COC(=O)c4ccccc4COP(=O)(O)O)N3c3cc(F)c(N4CCC(c5ccc(F)cc5)CC4)c(F)c3)cc2[nH]1)[C@@H](C)OC
6 |  | > 1000 µg/mL |  | < 0.2 µg/mL |  |  |  |  |  |  |  |  | COC(=O)N[C@H](C(=O)N1CCC[C@H]1c1nc2cc(F)c([C@H]3CC[C@H](c4cc5c(cc4F)nc([C@@H]4CCCN4C(=O)[C@@H](NC(=O)OC)[C@@H](C)OC)n5COC(=O)[C@@H](N)C(C)C)N3c3cc(F)c(N4CCC(c5ccc(F)cc5)CC4)c(F)c3)cc2[nH]1)[C@@H](C)OC
7 | 38% | 114 µg/mL (≈ 81.6 µM) | > 1000 µg/mL | < 0.1 µg/mL | 95% | 8840 ng·h/mL | 498 ng/mL |  | 122 ng·h/mL | 16 ng/mL |  |  | COC(=O)N[C@H](C(=O)N1CCC[C@H]1c1nc2cc(F)c([C@H]3CC[C@H](c4cc5nc([C@@H]6CCCN6C(=O)[C@@H](NC(=O)OC)[C@@H](C)OC)n(COC(=O)[C@@H](NC(=O)OCOP(=O)(O)O)C(C)C)c5cc4F)N3c3cc(F)c(N4CCC(c5ccc(F)cc5)CC4)c(F)c3)cc2[nH]1)[C@@H](C)OC

The remaining lines, values behind:

Row | Structure (SMILES) | Stabilty [1] | solubility thermodynamic [2] | solubility [3] | solubility thermodynamic [4] | Stabilty [5] | AUC [6] | Cmax [7] | Cmax [8] | AUC [9] | Cmax [10] | AUC [11] | half-life at 125 ug/ml [12]
8 | COC(=O)N[C@H](C(=O)N1CCC[C@H]1c1nc2cc([C@H]3CC[C@H](c4cc5c(cc4F)nc([C@@H]4CCCN4C(=O)[C@@H](NC(=O)OC)[C@@H](C)OC)n5COP(=O)(O)O)N3c3cc(F)c(N4CCC(c5ccc(F)cc5)CC4)c(F)c3)c(F)cc2n1COP(=O)(O)O)[C@@H](C)OC |  | > 1000 µg/mL |  | > 1000 µg/mL |  |  |  | 28 ng/mL | 2580 ng·h/mL | 275 ng/mL | 477 ng·h/mL | 
9 | COC(=O)N[C@H](C(=O)N1CCC[C@H]1c1nc2cc(F)c([C@H]3CC[C@H](c4cc5c(cc4F)nc([C@@H]4CCCN4C(=O)[C@@H](NC(=O)OC)[C@@H](C)OC)n5COP(=O)(O)O)N3c3cc(F)c(N4CCC(c5ccc(F)cc5)CC4)c(F)c3)cc2n1COP(=O)(O)O)[C@@H](C)OC |  | 567 µg/mL (≈ 425 µM) |  | > 1000 µg/mL |  |  |  | 20 ng/mL | 611 ng·h/mL | 66 ng/mL | 353 ng·h/mL | 
10 | COC(=O)N[C@H](C(=O)N1CCC[C@H]1c1nc2cc(F)c([C@H]3CC[C@H](c4cc5nc([C@@H]6CCCN6C(=O)[C@@H](NC(=O)OC)[C@@H](C)OC)n(COC(=O)Cc6ccccc6OP(=O)(O)O)c5cc4F)N3c3cc(F)c(N4CCC(c5ccc(F)cc5)CC4)c(F)c3)cc2[nH]1)[C@@H](C)OC | 28% | 2 µg/mL (≈ 1.47 µM) | > 1000 µg/mL | < 0.2 µg/mL | 15% | 9560 ng·h/mL | 584 ng/mL |  | 2940 ng·h/mL | 288 ng/mL |  | 
11 | COC(=O)N[C@H](C(=O)N1CCC[C@H]1c1nc2cc(F)c([C@H]3CC[C@H](c4cc5nc([C@@H]6CCCN6C(=O)[C@@H](NC(=O)OC)[C@@H](C)OC)n(COC(=O)N(C)c6ncccc6COP(=O)(O)O)c5cc4F)N3c3cc(F)c(N4CCC(c5ccc(F)cc5)CC4)c(F)c3)cc2[nH]1)[C@@H](C)OC | 92% | > 1000 µg/mL | > 1000 µg/mL | > 1000 µg/mL | 92% | 6490 ng·h/mL | 380 ng/mL |  | 3020 ng·h/mL | 297 ng/mL |  | 
12 | COC(=O)N[C@H](C(=O)N1CCC[C@H]1c1nc2cc(F)c([C@H]3CC[C@H](c4cc5nc([C@@H]6CCCN6C(=O)[C@@H](NC(=O)OC)[C@@H](C)OC)n(COC(=O)c6cccc(OP(=O)(O)O)c6)c5cc4F)N3c3cc(F)c(N4CCC(c5ccc(F)cc5)CC4)c(F)c3)cc2[nH]1)[C@@H](C)OC | 100% | 397 µg/mL (≈ 296 µM) | > 1000 µg/mL | 827 µg/mL (≈ 616 µM) | 96% | 1510 ng·h/mL | 96 ng/mL |  |  |  |  | 
13 | COC(=O)N[C@H](C(=O)N1CCC[C@H]1c1nc2cc(F)c([C@H]3CC[C@H](c4cc5nc([C@@H]6CCCN6C(=O)[C@@H](NC(=O)OC)[C@@H](C)OC)n(COC(=O)c6ccccc6COP(=O)(O)O)c5cc4F)N3c3cc(F)c(N4CCC(c5ccc(F)cc5)CC4)c(F)c3)cc2[nH]1)[C@@H](C)OC | 89% | 99 µg/mL (≈ 72.9 µM) | > 1000 µg/mL | < 0.2 µg/mL | 99% | 10700 ng·h/mL | 622 ng/mL |  | 1150 ng·h/mL | 115 ng/mL |  | 
14 | COC(=O)N[C@H](C(=O)N1CCC[C@H]1c1nc2cc(F)c([C@H]3CC[C@H](c4cc5c(cc4F)nc([C@@H]4CCCN4C(=O)[C@@H](NC(=O)OC)[C@@H](C)OC)n5COC(=O)N(C)c4ncccc4COP(=O)(O)O)N3c3cc(F)c(N4CCC(c5ccc(F)cc5)CC4)c(F)c3)cc2[nH]1)[C@@H](C)OC | 90% | > 1000 µg/mL | > 1000 µg/mL | > 1000 µg/mL | 92% | 9750 ng·h/mL | 567 ng/mL |  |  |  |  | 
15 | COC(=O)N[C@H](C(=O)N1CCC[C@H]1c1nc2cc([C@H]3CC[C@H](c4cc5nc([C@@H]6CCCN6C(=O)[C@@H](NC(=O)OC)[C@@H](C)OC)n(COP(=O)(O)O)c5cc4F)N3c3cc(F)c(N4CCC(c5ccc(F)cc5)CC4)c(F)c3)c(F)cc2n1COP(=O)(O)O)[C@@H](C)OC |  | 135 µg/mL (≈ 101 µM) |  | 123 µg/mL (≈ 92.1 µM) | 100% |  |  | 396 ng/mL | 355 ng·h/mL | 40 ng/mL | 6070 ng·h/mL | 
